Experimental data from ChEMBL document CHEMBL1212873, “Inactivation of protein tyrosine phosphatases by oltipraz and other cancer chemopreventive 1,2-dithiole-3-thiones” (Bioorg Med Chem, 2010).
Calls of active or inactive are those of the source. The rule behind the calls is not given here.

What was measured:
[1] = biological target: T1, Tyrosine-protein phosphatase non-receptor type 1 (Homo sapiens) (UniProt P18031); assay: Competitive inhibition of human PTP1B catalytic subunit assessed as enzyme inactivation at 25 uM after 15 mins by spectrophotometry
T1 sequence (whole entry): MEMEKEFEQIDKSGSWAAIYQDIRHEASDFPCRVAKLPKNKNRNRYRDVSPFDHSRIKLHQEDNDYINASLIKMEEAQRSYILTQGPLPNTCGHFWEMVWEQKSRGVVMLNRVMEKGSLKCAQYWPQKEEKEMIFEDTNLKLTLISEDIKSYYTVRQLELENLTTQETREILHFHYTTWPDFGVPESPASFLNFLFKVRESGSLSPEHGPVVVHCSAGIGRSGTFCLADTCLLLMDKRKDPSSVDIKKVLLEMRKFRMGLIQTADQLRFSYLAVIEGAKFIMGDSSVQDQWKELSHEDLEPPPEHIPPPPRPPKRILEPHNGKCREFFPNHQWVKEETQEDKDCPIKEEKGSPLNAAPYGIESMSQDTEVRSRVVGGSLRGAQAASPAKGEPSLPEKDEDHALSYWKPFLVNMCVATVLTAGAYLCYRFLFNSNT
Method in brief: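 Thiol-free PTP1B (12.5 nM final) with compound at 25 µM and 20 mM pNPP in 50 mM Tris, 50 mM bis-Tris, 100 mM sodium acetate, 10 mM DETAPAC, 1% DMF, pH 7.2, 23 °C. Activity loss followed at 410 nm; apparent inactivation rate from first-order fit of progress curves; mean of three experiments.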

[2] = biological target: T1, Tyrosine-protein phosphatase non-receptor type 1 (Homo sapiens); conditions: 50 uM
[3] = biological target: T1, Tyrosine-protein phosphatase non-receptor type 1 (Homo sapiens); conditions: 2 to 50 uM
[4] = biological target: T2, Tyrosine-protein phosphatase non-receptor type 11 (Homo sapiens) (UniProt Q06124); conditions: 10 to 50 uM
T2 sequence (whole entry): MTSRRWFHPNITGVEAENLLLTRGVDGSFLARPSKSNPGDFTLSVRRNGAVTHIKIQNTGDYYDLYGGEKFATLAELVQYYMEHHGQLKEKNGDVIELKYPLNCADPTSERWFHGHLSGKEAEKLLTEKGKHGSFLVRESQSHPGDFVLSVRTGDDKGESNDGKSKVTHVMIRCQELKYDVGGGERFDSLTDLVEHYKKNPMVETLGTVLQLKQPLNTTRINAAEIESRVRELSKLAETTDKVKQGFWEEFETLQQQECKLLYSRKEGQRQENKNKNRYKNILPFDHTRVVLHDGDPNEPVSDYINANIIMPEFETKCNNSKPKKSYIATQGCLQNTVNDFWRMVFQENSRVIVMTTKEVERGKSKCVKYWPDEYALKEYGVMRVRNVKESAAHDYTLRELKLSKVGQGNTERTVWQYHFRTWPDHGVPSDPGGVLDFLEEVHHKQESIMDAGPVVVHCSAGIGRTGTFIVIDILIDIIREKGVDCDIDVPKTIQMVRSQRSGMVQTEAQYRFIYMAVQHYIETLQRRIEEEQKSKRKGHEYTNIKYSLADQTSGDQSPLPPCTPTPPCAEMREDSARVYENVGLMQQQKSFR

[5] = biological target: T1, Tyrosine-protein phosphatase non-receptor type 1 (Homo sapiens); conditions: 2 to 50 uM; remark: listed apart in the source
[6] = biological target: T1, Tyrosine-protein phosphatase non-receptor type 1 (Homo sapiens); conditions: 50 uM; remark: listed apart in the source
[7] = biological target: T1, Tyrosine-protein phosphatase non-receptor type 1 (Homo sapiens); conditions: 2 to 50 uM; remark: listed apart in the source
[8] = biological target: T2, Tyrosine-protein phosphatase non-receptor type 11 (Homo sapiens); conditions: 10 to 50 uM; remark: listed apart in the source
[9] = biological target: T1, Tyrosine-protein phosphatase non-receptor type 1 (Homo sapiens); conditions: 2 to 50 uM; remark: listed apart in the source
[10] = biological target: T1, Tyrosine-protein phosphatase non-receptor type 1 (Homo sapiens); conditions: 50 uM; remark: listed apart in the source
[11] = biological target: T1, Tyrosine-protein phosphatase non-receptor type 1 (Homo sapiens); conditions: 2 to 50 uM; remark: listed apart in the source
[12] = biological target: T1, Tyrosine-protein phosphatase non-receptor type 1 (Homo sapiens); conditions: 50 uM; remark: listed apart in the source
[13] = biological target: T2, Tyrosine-protein phosphatase non-receptor type 11 (Homo sapiens); conditions: 10 to 50 uM; remark: listed apart in the source
[14] = biological target: T2, Tyrosine-protein phosphatase non-receptor type 11 (Homo sapiens); assay: Irreversible inhibition of SHP2 at 10 to 50 uM in presence of 100 mM dithiothreitol

inhibition [1]	inhibition [2]	inhibition [3]	inhibition [4]	inhibition [5]	inhibition [6] [%]	inhibition [7]	inhibition [8]	inhibition [9]	inhibition [10] [%]	inhibition [11]	inhibition [12] [%]	inhibition [13]	inhibition [14]	SMILES
Active														COc1ccc(-c2cc(=S)ss2)cc1
Active	inactive	Active	inactive	Active	70	tde	inactive	Active	50	Active	> 97	Active		Cc1c(-c2cnccn2)ssc1=S
Active													inactive	S=c1ccss1
